Bioassay records as filed in PubChem.
Shown are actives, neighbours in structure and some others; about 3.4% of the full set was active somewhere.
IMP-1 inh-1: blocks Pseudomonas aeruginosa IMP-1 metallo-beta-lactamase; purified IMP-1, nitrocefin hydrolysis, epi-absorbance fluorescence; inhibition, % at 5.6 µM; hit rate 0.45% among 290,000; AID 1556;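 active means inhibition above the mean plus 3 SD of all compounds in the same screening run, cut at about 4.5% in these data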;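 further: 0% = IMP-1 with DMSO and 100% = DMSO wells lacking enzyme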
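System: purified IMP-1 / Input: IMP-1 dispensed at 0.2 nM / Medium: 50 mM HEPES pH 7.1, 50 µM ZnSO4, 0.05% Brij 35 / Timing: 15 min enzyme–compound preincubation, then 25 min nitrocefin reaction, 25 °C / Technique: plate fluorescence quenching by hydrolysis product, ex 480/em 530 nm / Repeats: singlicate testing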
CHT inh: human CHT choline transport inhibition. CHT-expressing cells, membrane potential dye, choline response; hits give low values. B-score at 10 µM. hit rate 0.86% among 310,000. AID 488975;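 active means B-score over 3 SD under the library average, and starting fluorescence ratio not unusually high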;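 further: choline stimulus applied at its EC90 after an EC20 pre-addition; B-score computed on integrated fluorescence ratio after choline addition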
VIM-2 inh: inhibitors of Pseudomonas aeruginosa VIM-2 metallo-beta-lactamase; inhibition, % at 5.6 µM; purified VIM-2, nitrocefin hydrolysis, epi-absorbance fluorescence; hit rate 0.89% among 290,000;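 active means inhibition above the mean of all tested compounds plus 3 SD, cutoff set per screening run, cut at about 7.5% in these data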;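 further: red hydrolysis product quenches plate fluorescence so inhibitors raise well fluorescence; 0% = enzyme with DMSO and 100% = DMSO without enzyme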
ANO1 activ: activates or potentiates the mouse TMEM16A chloride channel; Q8BHY3; HEK293 TMEM16A/YFP-H148Q/I152L, iodide quench fluorescence; hits give low values; B-score at 10 µM; hit rate 0.3% among 340,000;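 active means fluorescence-ratio B-score plate-corrected deviation score at least 3 library SD below zero, with starting fluorescence score within 5 deviations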;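 further: channel opened by trigger with iodide after compound preincubation; score built on the fluorescence ratio of max minus min over baseline; more negative score means more quench and so TMEM16A activation or potentiation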
CHT PAM: human CHT allosteric activation; B-score at 10 µM; Q9GZV3; AID 488977; hit rate 0.49% among 310,000; CHT-expressing cells, membrane potential dye, choline EC20; hits give high values; LV-AA mutant CHT in HEK293 cells;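 active means initial fluorescence not abnormally high and integrated response B-score, plate-corrected, over 3 SD above library mean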
ANO1 block: mouse TMEM16A channel inhibition, primary screen; AID 588511; hit rate 1.2% among 310,000; Q8BHY3; normalized B-score (activity score, 25-100; higher = stronger inhibition) at 10 µM; HEK293 TMEM16A/YFP iodide influx fluorescence, ionomycin;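 active means ratio plate-corrected score three or more library SD toward inhibition, starting fluorescence score within five deviations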;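 further: score derived from kinetic fluorescence span divided by baseline fluorescence per well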
IMP-1 inh-2: IMP-1 inhibition, counter-screen for VIM-2 inhibitors; purified IMP-1, nitrocefin hydrolysis, epi-absorbance fluorescence; shares compounds with VIM-2 inh; inhibition, % at 5.6 µM; AID 1856; 1,300 tested, under 10 active; call rule not given here;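 further: 0% = enzyme with vehicle and 100% = vehicle without enzyme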
VIM-2 FRET inh: inhibits VIM-2 in FRET assay to exclude epi-absorbance artifacts. purified VIM-2, CCF2 FRET substrate hydrolysis. hit rate 23% among 1,300. inhibition, % at 5.6 µM. shares compounds with VIM-2 inh;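 active means inhibition above the mean of all tested compounds plus 3 SD, cut at about 19% in these data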;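 further: 0% = VIM-2 plus DMSO and 100% = no enzyme wells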
TEM-1 inh: selectivity counter-screen for VIM-2 inhibitors: E. coli TEM-1 inhibitors; hit rate 3% among 1,300; shares compounds with VIM-2 inh; Purified TEM-1, nitrocefin hydrolysis, epi-absorbance fluorescence; inhibition, % at 5.6 µM; AID 1866;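 active means inhibition above that campaign's mean inhibition plus 3 SD, cut at about 0.46% in these data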;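 further: 0% = TEM-1 with DMSO and 100% = TEM-1 with 100 µM potassium clavulanate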
Target sequence (P62593 whole entry, looked up): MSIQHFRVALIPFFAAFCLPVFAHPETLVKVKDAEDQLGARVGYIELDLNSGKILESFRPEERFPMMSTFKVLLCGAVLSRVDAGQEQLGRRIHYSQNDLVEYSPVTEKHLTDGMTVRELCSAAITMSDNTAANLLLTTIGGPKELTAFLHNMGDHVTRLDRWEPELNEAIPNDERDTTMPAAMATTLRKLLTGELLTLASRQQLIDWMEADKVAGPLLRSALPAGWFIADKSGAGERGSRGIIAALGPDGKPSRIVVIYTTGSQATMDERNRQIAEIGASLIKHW
VIM-2 confirm 2: confirmation of P. aeruginosa VIM-2 metallo-beta-lactamase inhibitors; shares compounds with VIM-2 inh; purified VIM-2, nitrocefin hydrolysis, epi-absorbance; inhibition, % at 5.6 µM; hit rate 96% among 1,300; AID 2187;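 active means inhibition of the VIM-2 beta-lactamase enzyme above about 11% from the earlier first-round screen, limit read from the data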;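 further: 0% = VIM-2 with DMSO and 100% = buffer wells without enzyme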
The depositor's hits bear a star; i = inactive; . = no result shown.

SMILES | IMP-1 inh-1 | CHT inh | VIM-2 inh | ANO1 activ | CHT PAM | ANO1 block | IMP-1 inh-2 | VIM-2 FRET inh | TEM-1 inh | VIM-2 confirm 2
CCc1nccn1CCC(=O)NC1CC(C)(C)Cc2c1cnn2-c1cccc(F)c1 (stereo unspecified) | -2 | i | -2 | i | i | i | . | . | . | .
COc1ccc2nc3oc(C(=O)Nc4ccc(OC)c(OC)c4)cc3cc2c1 | -3 | i | -4 | i | i | i | . | . | . | .
CC(C)[C@H](NC(=O)N1CC(=O)Nc2ccccc21)C(=O)N[C@H](Cc1c[nH]c2ccccc12)C(=O)O | 1 | i | 13* | i | i | i | -1 | 22* | -1 | 12*
Oc1c(Br)cc(/C=N/n2c(-c3ccccc3)n[nH]c2=S)cc1Br | -5 | i | 27* | i | i | i | -2 | 50* | -7 | 39*
CCCN1CCN(C(=O)C(C)n2nc(C)c3sc4ccccc4c3c2=O)CC1 (stereo unspecified) | -3 | i | 29* | i | i | i | -2 | -4 | -5 | 36*
Cn1c(N)c(C(=O)COC(=O)COc2ccccc2Cl)c(=O)n(C)c1=O | . | . | . | i | . | . | . | . | . | .
c1ccc(Cn2c3ccccc3c3nnc(SCCN4CCCCC4)nc32)cc1 | -2 | i | 27* | i | i | i | -4 | 1 | -9 | 42*
CCOC(=O)CCCCCN1C(=O)c2cccc3cccc(c23)C1=O | 0 | i | 5 | i | i | i | . | . | . | .
CC(=C/c1ccccc1)/C=N/n1c(C)n[nH]c1=S | -2 | i | 33* | i | i | i | -2 | 61* | -8 | 42*
Fc1ccc(-c2ccc(/C=N/n3cnnc3)o2)cc1 | -2 | i | 18* | i | i | i | -2 | -1 | -6 | 30*
O=C(CCN1C(=O)C2CCCCC2C1=O)N1CCN(S(=O)(=O)c2c(F)cccc2F)CC1 (stereo unspecified) | . | i | . | i | i | i | . | . | . | .
CCCCn1ccnc1C(=O)c1cc(S(=O)(=O)N2CCOCC2)ccc1C | -3 | i | -4 | i | i | i | . | . | . | .
CN(C)CCCNS(=O)(=O)c1ccc(-n2nnc3ccccc32)c([N+](=O)[O-])c1 | -1 | i | 0 | i | i | i | . | . | . | .
CCOc1ccccc1N1CCN(C(=O)c2c(-c3c(F)cccc3Cl)noc2C)CC1 | -2 | i | -1 | i | i | i | . | . | . | .
Cc1ccsc1-c1n[nH]c(=S)n1CC(C)C | -2 | i | 18* | i | i | i | -3 | 40* | -7 | 28*
Cc1nc2ccccc2c2oc(C(=O)NCCN3CCN(C)CC3)cc12 | -6 | i | 42* | i | i | i | -4 | 1 | -8 | 53*
Oc1ccc(-c2nccc(-c3ccc(F)cc3)n2)cc1 | -2 | i | 16* | i | i | i | -2 | -6 | -4 | 31*
Cc1cc(C)n(-c2nc(SCC(=O)O)c3c4c(sc3n2)COC(C)(C)C4)n1 | -4 | i | 15* | i | i | i | -5 | 39* | -7 | 23*
O=C(NNC(=S)Nc1ccc(F)cc1)c1cccc([N+](=O)[O-])c1 | -3 | i | -4 | i | i | i | . | . | . | .
COC(=O)c1oc2nc(C)cc(C)c2c1N | 4 | i | 15* | i | i | i | -3 | 0 | -6 | 14*
N#C/C(=N\Nc1ccc(Cl)cc1)C(=N)N1CCCCC1 | -1 | i | 0 | i | i | i | . | . | . | .
CC1(NC(=O)Cc2ccc(S(=O)(=O)N3CCOCC3)s2)CCS(=O)(=O)C1 (stereo unspecified) | . | i | . | i | i | i | . | . | . | .
O=C(C[n+]1cc(Br)cc(Br)c1)c1ccccc1 | -1 | i | -1 | i | i | i | . | . | . | .
CCCc1cc(=O)[nH]c(SCC(=O)Nc2ccc(Br)cc2Br)n1 | 0 | i | -4 | i | i | i | . | . | . | .
Cn1c(=O)c(=O)n(C)c2cc(S(=O)(=O)N3CCCCC3)ccc21 | 1 | i | -1 | i | i | i | . | . | . | .
SMILES | IMP-1 inh-1 | CHT inh | VIM-2 inh | ANO1 activ | CHT PAM | ANO1 block | IMP-1 inh-2 | VIM-2 FRET inh | TEM-1 inh | VIM-2 confirm 2
ClC(CCN1CCN(Cc2ccccc2)CC1)c1ccccc1 (stereo unspecified) | . | i | . | i | i | i | . | . | . | .
CCOC(=O)N=S(N)(=O)c1ccc(Cl)cc1 (stereo unspecified) | 0 | i | 15* | i | i | i | 1 | 32* | -5 | 26*
CCOCCCNC(=O)c1ccc(-n2c(=S)[nH]c3ccccc3c2=O)cc1 | -3 | i | -5 | i | i | i | . | . | . | .
O=C(CSc1nnc(NC(=O)c2ccccc2F)s1)NCc1ccco1 | -1 | i | 41* | i | i | i | -3 | 68* | -6 | 49*
COc1cc(C(=O)OCC(=O)N2CCOCC2)c([N+](=O)[O-])cc1OC | -2 | i | -1 | i | i | i | . | . | . | .
Cc1nn2c(-c3ccccc3)nnc2c2ccccc12 | -5 | i | 7 | i | i | i | . | . | . | .
CCOC(=O)c1[nH]c(C(=O)O)c(CCC(=O)OC)c1C | 1 | i | 22* | i | i | i | 1 | 49* | -5 | 32*
COc1ccc(NS(=O)(=O)c2ccc(Cl)c(NC(=O)c3ccccc3F)c2)cc1 | . | . | . | i | . | . | . | . | . | .
CC(C)Oc1cc(NC(=O)CS(=O)CC(=O)N(C)C)c(Cl)cc1Cl (stereo unspecified) | -1 | i | 0 | i | i | i | . | . | . | .
CCN=C1S/C(=C/c2ccc(-c3ccc(F)cc3)o2)C(=O)N1CC | -3 | i | -2 | i | i | i | . | . | . | .
CCC(=O)Oc1ccc2c(C)cc(=O)oc2c1C | -2 | i | -1 | i | i | i | . | . | . | .
